# ChEMBL document CHEMBL4732051, “The discovery of potent small molecule activators of human STING” (Eur J Med Chem, 2021)
# Activity calls are given as the source filed them. The rule behind the calls is not given here.
# What was measured:
# [1] = tested on: Stimulator of interferon genes protein (Homo sapiens), Q86WV6 [UNDEFINED MUTATION]; assay: Activation of human STING R232 in A 172 cells assessed as phosphorylation at (Ser366) at 10 uM incubated for 2 hrs and measured by Western blot analysis; type: cell-based; conditions: filed as activator
# How it was run: (§1)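 Tumor cell lines or human primary cells carrying endogenous STING variants; STING KO cells as control. 10µM for 2 h, then lysed in RIPA with phosphatase and protease inhibitors. 10 μg protein on 10% SDS-PAGE, blotted for pSTING (Ser366), pIRF3 (Ser396), STING, IRF3 and actin, ECL detection.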
# Cytochrome P450 2C9 = Cytochrome P450 2C9 (Homo sapiens, UniProt P11712); assay: Inhibition of CYP2C9 (unknown origin); type: ADME
# [2] = molecular target: T1, Stimulator of interferon genes protein (Homo sapiens, UniProt Q86WV6); assay: Activation of human STING in human PBMC cells assessed as induction of IFNbeta expression at 10 uM incubated upto 24 hrs and measured by qt-PCR analysis; type: cell-based; conditions: filed as activator, time hrs <=24
# How it was run: (§2)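 2 x 10^5 freshly isolated human PBMC from healthy donors, separated on Histopaque, given a single compound concentration. Harvested early (6 hr) or late (20h). Cytokine mRNA read by qRT-PCR as relative normalized expression (fold) against vehicle-treated cells.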
# Cytochrome P450 3A4 = Cytochrome P450 3A4 (Homo sapiens, UniProt P08684); assay: Inhibition of CYP3A4 (unknown origin); type: ADME
# [3] = tested on: Stimulator of interferon genes protein (Homo sapiens), Q86WV6 [R71H,G230A,R293Q]; assay: Activation of human STING HAQ mutant expressed in HEK293T cells assessed as phosphorylation of IRF-3 at (Ser396) at 10 uM incubated for 2 hrs and measured by Western blot analysis; type: cell-based; conditions: filed as activator
# How it was run: (§3)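 HEK293T clones stably carrying each human STING variant, picked by blasticidin selection and limiting dilution. 5 x 10^5 cells were exposed to compound at 10μM for 2 h, lysed in RIPA with phosphatase and protease inhibitors, and 10 μg protein run on 10% SDS-PAGE. Immunoblots probed for pSTING (Ser366), pIRF3 (Ser396), total STING, IRF3 and actin, detected by ECL.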
# B16-F10 = assay: Cytotoxicity against mouse B16 F10 cells at 5 to 10 uM; type: cell-based; conditions: b16-f10, 10 µM, dose 5-10 µM
# HEK293T [4] = assay: Induction of STING R232H mutant (unknown origin) expressed in HEK293T cells assessed as increase in luciferase coupled ISG54-ISRE activity incubated for 18 hrs luciferase reporter gene assay; type: cell-based; conditions: Homo sapiens, filed as activator
# [5] = Half life in BALB/c mouse at 5 mg/kg, iv measured up to 24 hrs by LC-MS/MS analysis; type: ADME, organism-based; conditions: in vivo
# How it was run: (§4)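 Overnight-fasted mice, n=3 per group, single dose by lateral tail vein (iv) or oral gavage (po). Retro-orbital blood under isoflurane at 2 min–24 h (iv) or 5 min–24 h (po). Plasma spun at 1500 x g, 15 min, 4 °C, stored -80 °C, then analysed by LCMS.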
# [6] = tested on: Stimulator of interferon genes protein (Homo sapiens), Q86WV6 [R71H,G230A,R293Q]; assay: Induction of STING HAQ mutant (unknown origin) expressed in HEK293T cells assessed as increase in luciferase coupled ISG54-ISRE activity incubated for 18 hrs luciferase reporter gene assay; type: cell-based; conditions: filed as activator
# [7] = Chemical stability of compound in buffer at pH 3 to 8
# [8] = molecular target: T1, Stimulator of interferon genes protein; assay: Activation of human STING in human PBMC cells assessed as induction of CCL20 expression at 10 uM measured by qt-PCR analysis; type: cell-based; conditions: filed as activator; how it was run: as §2
# [9] = tested on: Stimulator of interferon genes protein (Homo sapiens), Q86WV6 [UNDEFINED MUTATION]; assay: Activation of human STING R232 in human MDA-MB-468 cells assessed as phosphorylation at (Ser366) at 10 uM incubated for 2 hrs and measured by Western blot analysis; type: cell-based; conditions: filed as activator; how it was run: as §1
# [10] = Volume of distribution in BALB/c mouse at 5 mg/kg, iv measured up to 24 hrs by LC-MS/MS analysis; type: ADME, organism-based; conditions: in vivo
# How it was run: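 Overnight-fasted mice, randomized, n=3 per group, each given a single dose by lateral tail vein (iv) or oral gavage. Blood (50 μl per point, under isoflurane) was taken from the retro-orbital plexus. Sampling was at 2 min–24 h after iv and 5 min–24 h after oral dosing. Plasma was separated at 1500 x g for 15 min at 4 °C, stored at -80 °C, and analysed by LCMS.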
# [11] = molecular target: Stimulator of interferon genes protein (Macaca fascicularis) (UniProt A0A2K5TV20); assay: Activation of cynomolgus monkey STING; conditions: filed as activator
# [12] = molecular target: T1, Stimulator of interferon genes protein; assay: Activation of human STING expressed in human PBMC cells assessed as phosphorylation of IRF3 at (Ser396) at 10 uM incubated for 2 hrs and measured by Western blot analysis; type: cell-based; conditions: filed as activator; how it was run: as §1
# [13] = tested on: Stimulator of interferon genes protein (Homo sapiens), Q86WV6 [G230A,R293Q]; assay: Activation of human STING AQ mutant expressed in HEK293T cells assessed as phosphorylation of IRF-3 at (Ser396) at 10 uM incubated for 2 hrs and measured by Western blot analysis; type: cell-based; conditions: filed as activator; how it was run: as §3
# hERG (KCNH2) = hERG (KCNH2) (Homo sapiens, UniProt Q12809); assay: Inhibition of human ERG at 10 uM
# Cytochrome P450 1A2 = molecular target: T2, Cytochrome P450 1A2 (Homo sapiens, UniProt P05177); assay: Inhibition of CYP1A2 (unknown origin); type: ADME
# T2 sequence (P05177 whole entry): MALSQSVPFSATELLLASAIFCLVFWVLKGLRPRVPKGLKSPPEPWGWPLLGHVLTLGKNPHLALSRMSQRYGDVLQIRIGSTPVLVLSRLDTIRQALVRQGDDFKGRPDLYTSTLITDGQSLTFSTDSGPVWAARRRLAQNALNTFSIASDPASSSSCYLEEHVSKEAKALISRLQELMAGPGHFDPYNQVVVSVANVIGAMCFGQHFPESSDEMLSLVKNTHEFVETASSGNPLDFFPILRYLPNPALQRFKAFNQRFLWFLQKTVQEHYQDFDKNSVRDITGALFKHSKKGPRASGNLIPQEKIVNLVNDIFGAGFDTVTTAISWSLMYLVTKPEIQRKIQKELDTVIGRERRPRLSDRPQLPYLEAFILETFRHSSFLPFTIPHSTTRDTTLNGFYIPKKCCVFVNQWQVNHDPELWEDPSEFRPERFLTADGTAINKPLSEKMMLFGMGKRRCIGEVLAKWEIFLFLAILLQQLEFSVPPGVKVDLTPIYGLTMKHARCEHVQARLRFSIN
# [14] = AUC in BALB/c mouse at 10 mg/kg, po measured up to 24 hrs by LC-MS/MS analysis; type: ADME, organism-based; design: route oral, dose 10 mg/kg, time <=24; conditions: in vivo; how it was run: as §4
# HEK293T [15] = assay: Induction of STING H232 mutant (unknown origin) expressed in HEK293T cells assessed as increase in luciferase coupled ISG54-ISRE activity incubated for 18 hrs luciferase reporter gene assay; type: cell-based; conditions: Homo sapiens, filed as activator
# HEK293T [16] = assay: Activation of human STING R232H mutant expressed in HEK293T cells assessed as phosphorylation at (Ser366) upto 10 uM incubated for 2 hrs and measured by Western blot analysis; type: cell-based; conditions: filed as activator, dose microM <=10, time 2.0 hrs; how it was run: as §3
# T1 sequence (Q86WV6 whole entry): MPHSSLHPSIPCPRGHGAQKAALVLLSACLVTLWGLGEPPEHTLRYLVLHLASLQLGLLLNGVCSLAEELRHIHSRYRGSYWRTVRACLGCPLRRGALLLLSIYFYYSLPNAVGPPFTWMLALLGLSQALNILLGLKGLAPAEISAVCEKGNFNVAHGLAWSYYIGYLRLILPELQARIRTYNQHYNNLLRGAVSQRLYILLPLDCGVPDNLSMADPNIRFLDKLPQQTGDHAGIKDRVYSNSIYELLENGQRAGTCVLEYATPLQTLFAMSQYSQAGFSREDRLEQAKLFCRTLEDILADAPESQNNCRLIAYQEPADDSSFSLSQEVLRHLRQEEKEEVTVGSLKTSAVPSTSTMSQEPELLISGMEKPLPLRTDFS
# Sequence of Stimulator of interferon genes protein (Homo sapiens), Q86WV6 [R71H,G230A,R293Q] (Q86WV6 whole entry R71H/G230A/R293Q): as the sequence (Q86WV6 whole entry) above, with R71H, G230A, R293Q counted along it
# Sequence of Stimulator of interferon genes protein (Homo sapiens), Q86WV6 [UNDEFINED MUTATION] (Q86WV6 whole entry, looked up, change not shown): as the sequence (Q86WV6 whole entry) above
# Sequence of Cytochrome P450 2C9 (P11712 whole entry): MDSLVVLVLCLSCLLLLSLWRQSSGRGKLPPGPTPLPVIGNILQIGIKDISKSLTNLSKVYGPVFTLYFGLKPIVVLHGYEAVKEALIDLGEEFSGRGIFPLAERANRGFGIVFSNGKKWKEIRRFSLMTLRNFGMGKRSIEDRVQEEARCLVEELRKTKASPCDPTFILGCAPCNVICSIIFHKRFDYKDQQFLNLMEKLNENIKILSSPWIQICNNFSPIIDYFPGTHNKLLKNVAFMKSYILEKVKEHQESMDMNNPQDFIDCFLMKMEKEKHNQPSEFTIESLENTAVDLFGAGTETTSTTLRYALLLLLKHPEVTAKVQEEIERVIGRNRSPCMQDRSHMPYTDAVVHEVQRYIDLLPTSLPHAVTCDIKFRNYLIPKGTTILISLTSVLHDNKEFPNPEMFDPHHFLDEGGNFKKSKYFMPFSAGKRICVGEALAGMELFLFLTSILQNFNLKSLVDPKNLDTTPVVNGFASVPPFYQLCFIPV
# Sequence of hERG (KCNH2) (Q12809 whole entry): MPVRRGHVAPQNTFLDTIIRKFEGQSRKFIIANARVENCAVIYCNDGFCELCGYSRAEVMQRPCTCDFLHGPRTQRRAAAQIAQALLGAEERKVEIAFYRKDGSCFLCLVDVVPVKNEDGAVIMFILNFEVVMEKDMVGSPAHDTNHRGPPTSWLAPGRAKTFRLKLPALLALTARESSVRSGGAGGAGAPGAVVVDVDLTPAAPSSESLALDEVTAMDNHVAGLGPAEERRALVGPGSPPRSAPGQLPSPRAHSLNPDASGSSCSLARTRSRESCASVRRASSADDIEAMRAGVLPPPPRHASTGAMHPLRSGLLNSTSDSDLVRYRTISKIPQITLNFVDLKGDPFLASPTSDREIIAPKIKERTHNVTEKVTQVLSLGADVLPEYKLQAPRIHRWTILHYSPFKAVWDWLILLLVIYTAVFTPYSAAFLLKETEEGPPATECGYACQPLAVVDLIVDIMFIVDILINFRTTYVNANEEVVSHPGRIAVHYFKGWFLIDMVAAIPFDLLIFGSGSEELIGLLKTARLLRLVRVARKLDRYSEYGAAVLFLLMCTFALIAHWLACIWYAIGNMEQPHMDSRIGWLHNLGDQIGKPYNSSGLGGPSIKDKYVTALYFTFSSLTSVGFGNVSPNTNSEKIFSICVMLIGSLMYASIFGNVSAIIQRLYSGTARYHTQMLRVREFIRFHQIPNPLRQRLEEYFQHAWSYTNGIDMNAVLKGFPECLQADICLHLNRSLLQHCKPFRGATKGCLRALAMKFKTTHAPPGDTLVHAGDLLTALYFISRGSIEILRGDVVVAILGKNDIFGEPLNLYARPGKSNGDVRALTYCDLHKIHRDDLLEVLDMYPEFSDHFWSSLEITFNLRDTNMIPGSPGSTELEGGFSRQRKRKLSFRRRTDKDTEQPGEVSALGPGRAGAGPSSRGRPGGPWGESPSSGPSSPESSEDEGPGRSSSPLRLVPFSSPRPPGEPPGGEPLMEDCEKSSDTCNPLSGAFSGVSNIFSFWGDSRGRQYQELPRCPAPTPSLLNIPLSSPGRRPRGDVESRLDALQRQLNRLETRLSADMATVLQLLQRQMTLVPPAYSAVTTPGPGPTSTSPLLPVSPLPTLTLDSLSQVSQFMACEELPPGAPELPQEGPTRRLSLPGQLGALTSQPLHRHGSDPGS
# Sequence of Stimulator of interferon genes protein (Macaca fascicularis) (A0A2K5TV20 as listed by the source): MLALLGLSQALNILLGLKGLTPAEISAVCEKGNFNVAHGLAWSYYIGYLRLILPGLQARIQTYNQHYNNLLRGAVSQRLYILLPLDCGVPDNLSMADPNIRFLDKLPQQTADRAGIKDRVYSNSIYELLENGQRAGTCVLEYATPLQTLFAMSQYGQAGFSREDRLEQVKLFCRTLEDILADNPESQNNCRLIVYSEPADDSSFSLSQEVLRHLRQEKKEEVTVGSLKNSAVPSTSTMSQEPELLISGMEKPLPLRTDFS
# Sequence of Stimulator of interferon genes protein (Homo sapiens), Q86WV6 [G230A,R293Q] (Q86WV6 whole entry G230A/R293Q): as the sequence (Q86WV6 whole entry) above, with G230A, R293Q counted along it
# Sequence of Cytochrome P450 3A4 (P08684 whole entry): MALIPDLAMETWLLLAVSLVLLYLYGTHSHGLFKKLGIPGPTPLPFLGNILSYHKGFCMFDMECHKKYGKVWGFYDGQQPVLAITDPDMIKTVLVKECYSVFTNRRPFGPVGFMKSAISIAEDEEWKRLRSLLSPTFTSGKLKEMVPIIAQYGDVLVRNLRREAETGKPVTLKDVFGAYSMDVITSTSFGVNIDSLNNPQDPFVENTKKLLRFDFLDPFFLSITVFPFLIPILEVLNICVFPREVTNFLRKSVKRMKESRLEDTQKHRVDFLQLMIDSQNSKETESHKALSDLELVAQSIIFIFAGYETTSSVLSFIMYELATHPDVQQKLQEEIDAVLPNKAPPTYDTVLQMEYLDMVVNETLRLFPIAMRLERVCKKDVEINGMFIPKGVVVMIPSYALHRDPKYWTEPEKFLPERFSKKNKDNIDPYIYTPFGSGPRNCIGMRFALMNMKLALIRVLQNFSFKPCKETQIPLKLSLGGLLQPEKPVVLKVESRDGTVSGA
smiles,measurement,setting,value
CC1(C)C(=O)N(Cc2c(F)cccc2Cl)c2cc(C(=O)NCc3c(F)cc(F)cc3F)ccc21,Activity,[1],Active
same,inhibition (INH),Cytochrome P450 2C9,Not Active
same,Activity,[2],Active
same,inhibition (INH),Cytochrome P450 3A4,Not Active
same,Activity,[3],Active
same,Activity,B16-F10,Non-Toxic
same,Activity,HEK293T [4],Active
same,half-life,[5],1.41 h
same,Activity,[6],Active
same,Stabilty,[7],Stable
same,Activity,[8],Active
same,Activity,[9],Active
same,Vd,[10],2.69 L/kg
same,Activity,[11],Active
same,Activity,[12],Active
same,Activity,[13],Active
same,inhibition at 10 µM,hERG (KCNH2),20%
same,inhibition (INH),Cytochrome P450 1A2,Not Active
same,AUC at 24 h,[14],2090 ng·h/mL
same,Activity,HEK293T [15],Active
same,Activity,HEK293T [16],Dose-dependent effect
